Laboratory results as given in ChEMBL document CHEMBL2331483, “3-Hydroxypyridin-2-thione as novel zinc binding group for selective histone deacetylase inhibition” (J Med Chem, 2013).
Calls of active or inactive are those of the source. The rule behind the calls is not given here.

Experiments:
DU-145 = experiment: Cytotoxicity against human DU145 cells assessed as growth inhibition by MTS assay; format: functional, cell-based
In short: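 Cells kept at 37°C in 5% CO2. DU-145 grew in EMEM and LNCaP in RPMI 1640, each with 10% FBS. Cells were plated 24 h before compound treatment, with top concentration 20 μM and final DMSO 0.1%. Viability was read by MTS per the kit protocol. IC50 is mean ± SD from at least 2 independent triplicate experiments.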

Histone deacetylase 8 = target: T1, Histone deacetylase 8 (Homo sapiens, UniProt Q9BY41); experiment: (§1) Inhibition of HDAC8 (unknown origin) after 60 mins by SAMDI […] analysis
T1 sequence (Q9BY41 whole entry): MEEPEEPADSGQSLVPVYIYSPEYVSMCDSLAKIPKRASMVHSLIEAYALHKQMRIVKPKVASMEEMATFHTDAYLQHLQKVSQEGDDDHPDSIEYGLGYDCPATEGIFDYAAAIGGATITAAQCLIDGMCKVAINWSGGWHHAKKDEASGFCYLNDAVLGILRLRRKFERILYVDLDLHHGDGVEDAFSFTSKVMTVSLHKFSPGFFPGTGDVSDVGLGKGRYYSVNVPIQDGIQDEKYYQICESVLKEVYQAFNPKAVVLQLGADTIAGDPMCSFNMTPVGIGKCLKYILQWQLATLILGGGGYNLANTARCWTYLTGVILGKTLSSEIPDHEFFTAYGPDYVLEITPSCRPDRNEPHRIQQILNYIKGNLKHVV

LNCaP = experiment: Cytotoxicity against human LNCAP cells assessed as growth inhibition by MTS assay; format: functional, cell-based
In short: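 Cells kept at 37°C in 5% CO2. Cells were plated 24 h before compound treatment, with top concentration 20 μM and final DMSO 0.1%. Viability was read by MTS per the kit protocol. IC50 is mean ± SD from at least 2 independent triplicate experiments.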

Jurkat = experiment: cells; format: functional, cell-based, Homo sapiens
[1] = target: T2, Histone deacetylase 8 (Homo sapiens) (UniProt Q9BY41); experiment: as §1
T2 sequence (whole entry): T1 sequence (Q9BY41 whole entry)

[2] = target: T3, Protein deacetylase HDAC6 (Homo sapiens) (UniProt Q9UBN7); experiment: Inhibition of HDAC6 (unknown origin) after 60 mins by SAMDI mass spectrometric analysis
T3 sequence (whole entry): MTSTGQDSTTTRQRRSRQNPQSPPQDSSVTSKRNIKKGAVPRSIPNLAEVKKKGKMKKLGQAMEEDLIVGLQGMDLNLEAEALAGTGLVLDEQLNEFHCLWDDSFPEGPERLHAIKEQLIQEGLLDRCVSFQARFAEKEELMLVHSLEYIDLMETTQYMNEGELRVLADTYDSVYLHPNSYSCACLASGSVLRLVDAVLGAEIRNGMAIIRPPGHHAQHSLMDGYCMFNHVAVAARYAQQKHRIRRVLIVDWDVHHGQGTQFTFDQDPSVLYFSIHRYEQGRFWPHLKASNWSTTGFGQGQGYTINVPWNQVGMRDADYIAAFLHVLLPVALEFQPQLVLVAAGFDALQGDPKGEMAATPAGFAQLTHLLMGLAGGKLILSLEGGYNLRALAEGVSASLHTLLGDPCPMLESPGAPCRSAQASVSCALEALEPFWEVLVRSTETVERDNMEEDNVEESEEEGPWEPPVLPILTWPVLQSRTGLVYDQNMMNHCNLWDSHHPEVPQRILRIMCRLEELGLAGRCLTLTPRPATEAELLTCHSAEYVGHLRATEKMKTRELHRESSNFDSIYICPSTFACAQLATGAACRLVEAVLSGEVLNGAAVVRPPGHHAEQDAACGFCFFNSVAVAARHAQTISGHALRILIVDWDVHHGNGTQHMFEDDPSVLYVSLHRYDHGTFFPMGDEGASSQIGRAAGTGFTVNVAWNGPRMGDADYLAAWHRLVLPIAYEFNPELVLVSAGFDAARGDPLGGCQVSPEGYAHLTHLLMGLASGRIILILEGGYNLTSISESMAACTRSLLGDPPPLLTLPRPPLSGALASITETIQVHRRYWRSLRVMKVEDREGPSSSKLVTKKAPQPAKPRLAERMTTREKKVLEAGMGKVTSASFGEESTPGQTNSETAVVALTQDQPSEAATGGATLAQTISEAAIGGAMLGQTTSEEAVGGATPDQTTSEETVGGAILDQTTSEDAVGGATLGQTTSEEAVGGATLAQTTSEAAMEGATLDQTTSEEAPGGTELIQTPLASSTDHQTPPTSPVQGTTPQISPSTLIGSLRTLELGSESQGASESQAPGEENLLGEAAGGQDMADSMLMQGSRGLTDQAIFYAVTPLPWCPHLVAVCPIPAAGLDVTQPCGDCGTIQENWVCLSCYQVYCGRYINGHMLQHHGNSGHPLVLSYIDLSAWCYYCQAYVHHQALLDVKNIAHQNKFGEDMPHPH

[3] = target: Histone deacetylase 1 (Homo sapiens) (UniProt Q13547); experiment: Inhibition of HDAC1 (unknown origin) after 60 mins by SAMDI […] analysis
Chain of Histone deacetylase 1 (Homo sapiens) (Q13547 whole entry, canonical isoform): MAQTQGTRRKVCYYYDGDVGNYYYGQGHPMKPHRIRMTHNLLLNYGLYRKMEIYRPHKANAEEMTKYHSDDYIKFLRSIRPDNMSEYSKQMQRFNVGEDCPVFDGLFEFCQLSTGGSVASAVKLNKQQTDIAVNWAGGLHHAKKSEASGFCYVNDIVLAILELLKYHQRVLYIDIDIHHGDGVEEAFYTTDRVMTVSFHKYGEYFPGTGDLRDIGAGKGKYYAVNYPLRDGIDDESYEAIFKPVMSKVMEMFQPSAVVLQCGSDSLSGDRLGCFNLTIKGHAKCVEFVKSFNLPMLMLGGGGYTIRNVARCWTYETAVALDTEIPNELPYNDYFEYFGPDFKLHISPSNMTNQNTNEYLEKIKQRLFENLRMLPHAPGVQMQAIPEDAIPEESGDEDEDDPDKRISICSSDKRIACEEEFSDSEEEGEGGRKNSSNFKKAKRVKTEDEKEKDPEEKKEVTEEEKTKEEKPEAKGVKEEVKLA
In short: (§2)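 Label-free SAMDI deacetylase assay: isoform-optimized peptide substrate (50 μM) with enzyme (250 nM) and inhibitor, 60 min at 37°C. Reactions were quenched with TSA, immobilized on maleimide monolayers, washed and read by MALDI-MS. Yield came from substrate and deacetylated product peak intensities, in triplicate.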

[4] = target: T3, Protein deacetylase HDAC6 (Homo sapiens); experiment: Inhibition of HDAC6 (unknown origin) at 10 uM after 60 mins by SAMDI […] analysis relative to control; in short: as §2
[5] = Aqueous solubility of the compound; format: physicochemical; conditions: buffer
[6] = target: T2, Histone deacetylase 8 (Homo sapiens); experiment: Inhibition of HDAC8 (unknown origin) at 10 uM after 60 mins by SAMDI […] analysis relative to control; in short: as §2
[7] = Homo sapiens, DU-145, read-out: IC50
[8] = Homo sapiens, LNCaP, read-out: IC50
[9] = Homo sapiens, Jurkat, 72 h, read-out: IC50

Row | SMILES | inhibition [1] | inhibition [2] | inhibition [3] | further results
1 | Oc1cccn(Cc2cn(-c3ccccc3)nn2)c1=S | – | – | – | IC50 (DU-145; [7]): > 20 µM; IC50 (Histone deacetylase 8): 1.57 µM; IC50 (LNCaP; [8]): 13.1 µM; IC50 (Jurkat; [9]): 4.68 µM
2 | Cc1ccc(-c2ccc(Cn3cccc(O)c3=O)cc2)cc1 | inactive | inactive | inactive | –
3 | N#Cc1cccc(-c2ccc(Cn3cccc(O)c3=O)cc2)c1 | inactive | inactive | inactive | –
4 | Cn1cccc(O)c1=O | inactive | inactive | inactive | –
5 | O=c1c(O)cccn1Cc1ccccc1 | inactive | inactive | inactive | –
6 | N#Cc1cccc(-c2ccc(Cn3cccc(O)c3=S)cc2)c1 | – | – | – | inhibition [4]: 44%
7 | CN(C)c1ccc(-c2ccc(Cn3cccc(O)c3=S)cc2)cc1 | – | – | – | IC50 (DU-145; [7]): > 20 µM; inhibition [4]: < 20%; solubility [5]: < 65 µg/mL; IC50 (LNCaP; [8]): 16.2 µM; IC50 (Jurkat; [9]): 10.6 µM
8 | Cc1cccc(-c2ccc(Cn3cccc(O)c3=O)cc2)c1 | inactive | inactive | inactive | –
9 | Oc1cccnc1O | – | – | – | inhibition [6]: < 20%; inhibition [4]: < 20%
10 | O=c1c(O)cccn1Cc1ccc(-c2ccncc2)cc1 | inactive | inactive | inactive | –
11 | CN(C)c1ccc(-c2ccc(Cn3cccc(O)c3=O)cc2)cn1 | inactive | inactive | inactive | –
12 | N#Cc1ccc(-c2ccc(Cn3cccc(O)c3=O)cc2)cc1 | inactive | inactive | inactive | –
13 | CN(C)c1ccc(-c2ccc(Cn3cccc(O)c3=O)cc2)cc1 | inactive | inactive | inactive | –
14 | CN(C)c1ccc(-c2ccc(Cn3cccc(O)c3=S)cc2)cn1 | – | – | – | inhibition [6]: 34%
15 | Cc1ccccc1-c1ccc(Cn2cccc(O)c2=O)cc1 | inactive | inactive | inactive | –
16 | O=c1c(O)cccn1Cc1ccc(-c2ccccc2)cc1 | inactive | inactive | inactive | –
17 | Oc1ccc[nH]c1=S | – | – | – | IC50 (DU-145; du-145): Not Active; solubility [5]: < 65 µg/mL; IC50 (LNCaP; lncap): Not Active; IC50 (Jurkat; jurkat): Not Active
18 | Cc1ccccc1-c1ccc(Cn2cccc(O)c2=S)cc1 | – | – | – | IC50 (LNCaP; [8]): 7.75 µM
